Measurements reported in PMC2848690 (Journal of medicinal chemistry, 2010).
pIC50: −log10 of the molar value.

How the values were obtained:
[1] = target: recombinant wild type human BCA2 (Homo sapiens, UniProt Q9Y4L5); assay: Recombinant BCA2 autoubiquitination assay; type: biochemical; settings: 50 μM compound, 30 min preincubation
In short: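 Test compound stocks (10 mM in DMSO) were diluted in reaction buffer and preincubated with 10 ng recombinant His-BCA2 (final 5 or 50 μM) for 30 min at room temperature. ATP (20 mM stock), ubiquitin (1 μg), rabbit E1 (20 ng) and human UbcH5b (20 ng) were added in Tris-HCl pH 8.0/DTT/MgCl2 buffer. Reactions ran 1 h at 30 °C, then SDS-PAGE and anti-ubiquitin immunoblot.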

MCF-7 cells [2] = assay: MTT proliferation assay, MCF-7; type: cell-based, human; settings: for Mean IC50 ±SD in MCF-7: MTT assay, 72 hour drug exposure (footnote a), BCA2 +ve, ER +ve, three independent experiments; for IC100 (100% growth inhibitory concentration) in MCF-7: delineated from MTT growth curves
In short: (§1)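 Exponentially growing cells were kept in RPMI 1640 with 10% heat-inactivated FBS at 37 °C and 5% CO2. They were dosed with test compound from 0.00001 to 10 μM and read by MTT. Each compound was tested in triplicate. Active compounds had three independent experiments, reported as mean ± SD. IC50 and IC100 were read from growth curves.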

MCF-7 cells [3] = assay: Zinc chloride rescue of growth inhibition, MTT assay in MCF-7; type: cell-based, human; settings: for Growth inhibitory activity in presence of zinc chloride: compound at its IC50, ZnCl2 600 nM to 75 μM, 5 days, MCF-7
BCA2 = BCA2 (Homo sapiens, UniProt Q9Y4L5); assay: Endogenous BCA2 protein stability in MCF-7 cells; type: cell-based; settings: 16 hrs exposure at IC100 concentration, compound alone
In short: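 MCF-7 cells (1×10^6) were seeded and grown overnight, then exposed for 16 h to test compound alone, or with cycloheximide (100 μM) and/or a proteasome inhibitor (10 μM). DMSO vehicle controls ran for 16 h. Whole-cell lysates were immunoblotted with in-house anti-BCA2 antibodies, using beta-actin as the loading control.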

T47D cells = assay: MTT proliferation assay, T47D; type: cell-based, human; settings: 72 hour drug exposure (footnote a), BCA2 +ve, ER +ve
In short: as §1

[4] = system: BCA2 low/− cells (MDA-MB-231 or MCF10A); assay: MTT assay, BCA2 low/negative cells as a group; type: cell-based, human; settings: active if IC50 <10 μM
In short: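 MDA-MB-231 (BCA2 low/−, ER −) was grown in RPMI 1640 with 10% heat-inactivated FBS, and normal MCF10A mammary epithelial cells in MEGM, both at 37 °C and 5% CO2. Exponentially growing cells received test compound at 0.00001–10 μM for 72 h, followed by MTT read-out. IC50 values came from growth curves, with triplicate wells and three independent experiments (mean ± SD).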

MDA-MB-231 cells = assay: MTT proliferation assay, MDA-MB-231; type: cell-based; settings: Homo sapiens, MDA-MB-231, 72 h, read-out: Mean IC50 ±SD in MDA-MB-231
In short: as §1

[5] = system: BCA2+ cells (MCF-7, T47D, MDA-MB-231/ER); assay: MTT assay, BCA2-positive breast cancer cell lines as a group; type: cell-based, human; settings: active if IC50 <10 μM
In short: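 MCF-7, T47D and MDA-MB-231/ER (a stable ERα-transfected, G418-selected clone of MDA-MB-231 kept in 1mg/mL G418) were grown in RPMI 1640 with 10% heat-inactivated FBS at 37 °C and 5% CO2. Exponentially growing cells were exposed to test compound at 0.00001–10 μM for 72 h, and growth was read by MTT. IC50 values came from growth curves, with triplicate wells and three independent experiments (mean ± SD).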

ALDH1 = target: T1, ALDH1 (Homo sapiens, UniProt P00352); assay: ALDH1 inhibition in K562 cells; type: cell-based; settings: for ALDH-inhibitory activity (in words): K562 cells, 15 μM
T1 sequence (P00352 2-501 limits assumed): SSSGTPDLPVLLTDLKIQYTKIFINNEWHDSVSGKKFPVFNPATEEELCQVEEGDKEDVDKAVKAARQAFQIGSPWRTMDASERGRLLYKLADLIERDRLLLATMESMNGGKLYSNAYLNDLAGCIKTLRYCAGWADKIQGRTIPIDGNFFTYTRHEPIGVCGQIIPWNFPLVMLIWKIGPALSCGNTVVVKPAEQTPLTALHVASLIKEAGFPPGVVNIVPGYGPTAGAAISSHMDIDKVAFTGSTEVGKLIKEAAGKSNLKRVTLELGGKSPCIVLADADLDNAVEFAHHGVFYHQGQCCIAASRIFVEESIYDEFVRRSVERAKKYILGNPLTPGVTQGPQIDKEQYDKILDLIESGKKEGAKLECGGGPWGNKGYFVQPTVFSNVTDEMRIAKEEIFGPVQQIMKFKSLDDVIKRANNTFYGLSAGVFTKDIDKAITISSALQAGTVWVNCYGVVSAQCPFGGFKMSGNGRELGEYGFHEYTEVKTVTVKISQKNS

[6] = cited from earlier work

recombinant wild type human BCA2, sequence (Q9Y4L5 whole entry): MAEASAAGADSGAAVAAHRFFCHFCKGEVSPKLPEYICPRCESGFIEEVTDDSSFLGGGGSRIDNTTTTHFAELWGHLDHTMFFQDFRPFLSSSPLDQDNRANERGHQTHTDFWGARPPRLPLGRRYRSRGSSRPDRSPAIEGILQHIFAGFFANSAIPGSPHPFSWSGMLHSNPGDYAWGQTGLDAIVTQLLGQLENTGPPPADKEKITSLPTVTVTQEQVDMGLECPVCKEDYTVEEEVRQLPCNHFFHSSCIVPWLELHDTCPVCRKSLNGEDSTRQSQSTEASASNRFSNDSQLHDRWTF
BCA2, sequence (Q9Y4L5 whole entry): as above

S=C(SSC(=S)N1CCCCC1)N1CCCCC1 [Compound 3a, Bis(piperidinylthiocarbonyl)disulfide]
Inhibition of autoubiquitination of recombinant BCA2 [1]: abolish the autoubiquitination activity
Mean IC50 ±SD in MCF-7 (MCF-7 cells [2]): submicromolar
IC100 (100% growth inhibitory concentration) in MCF-7 (MCF-7 cells [2]): 0.25 µM
Growth inhibitory activity in presence of zinc chloride (MCF-7 cells [3]): completely abolished
BCA2 protein levels in MCF-7 cells (BCA2): marked reduction
Mean IC50 ±SD in T47D (T47D cells): submicromolar

S=C(SSC(=S)N1CCCC1)N1CCCC1 [Compound 3c, Bis(pyrrolidinylthiocarbonyl)disulfide]
Inhibition of autoubiquitination of recombinant BCA2 [1]: abolish the autoubiquitination activity
Mean IC50 ±SD in MCF-7 (MCF-7 cells [2]): submicromolar
Mean IC50 ±SD in T47D (T47D cells): submicromolar

CCN(CC)C(=S)SSCCO [Compound 5f, 2-Hydroxyethyl diethylcarbamo(dithioperoxo)thioate]
Inhibition of autoubiquitination of recombinant BCA2 [1]: abolish the autoubiquitination activity
Mean IC50 ±SD in MCF-7 (MCF-7 cells [2]): submicromolar
Activity in BCA2 low/− cells [4]: inactive
pIC50 (MDA-MB-231 cells): < 5.00
Activity in BCA2+ cells [5]: active
ALDH-inhibitory activity (in words) (ALDH1): lack ALDH-inhibitory activity
ALDH+ K562 cells (%) (ALDH1; compound 15 μM, 45 min at 37 °C): 36.9 ± 3.15%
Mean IC50 ±SD in T47D (T47D cells): submicromolar

CCCCCCSSC(=S)N(CC)CC [Compound 5d, Hexyl diethylcarbamo(dithioperoxo)thioate]
Inhibition of autoubiquitination of recombinant BCA2 [1]: abolish the autoubiquitination activity
Mean IC50 ±SD in MCF-7 (MCF-7 cells [2]): submicromolar
IC100 (100% growth inhibitory concentration) in MCF-7 (MCF-7 cells [2]): 1 µM
Activity in BCA2 low/− cells [4]: inactive
Growth inhibitory activity in presence of zinc chloride (MCF-7 cells [3]): completely abolished
Activity in BCA2+ cells [5]: active
BCA2 protein levels in MCF-7 cells (BCA2): marked reduction
ALDH-inhibitory activity (in words) (ALDH1): lack ALDH-inhibitory activity
Mean IC50 ±SD in T47D (T47D cells): submicromolar

CCN(CC)C(=S)SSC(=S)N(CC)CC [Compound 1, bis(diethylaminothiocarbonyl)-disulfide, reference compound]
Oral bioavailability [6]: > 80%
Inhibition of autoubiquitination of recombinant BCA2 [1]: abolish the autoubiquitination activity
Growth inhibitory activity in presence of zinc chloride (MCF-7 cells [3]): completely abolished

[Cl-].[Cl-].[Zn+2] [Zinc chloride, zinc (II) chloride]
Effect on the growth of MCF-7 cells (MCF-7 cells [3]; zinc chloride alone): no effect

C1CN(SSN2CCOCC2)CCO1 [Compound 4, 4,4′-dithiodimorpholine]
Activity in BCA2 low/− cells [4]: inactive
Activity in BCA2+ cells [5]: inactive
